{"source": "ChEMBL document CHEMBL1157968", "about": "“Chemical and cytotoxic constituents from the leaves of Cinnamomum kotoense” (2006)", "type_in_all_cases": "functional", "key": {"HeLa [1]": {"system": "HeLa", "test": "Induction of apoptosis in human HeLa cells assessed as number of cells with decreased mitochondrial membrane potential at 100 uM after 1 hr by measuring rhodamine 123 fluorescence intensity", "parameters": "scale not given: the % may be the effect or the level left", "procedure,_shortened": "(§1)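 Cells in DMEM/10% FCS, medium renewed at 80% confluence, then 100 µM agent (0.1% DMSO final) for 1–24 h. Stained with 5 µM rhodamine 123 for 30 min in the dark, washed, trypsinized and resuspended in PBS; flow cytometry, percentage of cells with weak rhodamine 123 staining (reduced ΔΨm); at least three experiments, representative shown.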"}, "HeLa [2]": {"system": "HeLa", "test": "Induction of apoptosis in human HeLa cells pretreated with 10 mM glutathione ethyl ester for 1 hr at 100 uM after 24 hrs by TUNEL assay", "procedure,_shortened": "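HeLa in DMEM/10% FCS, untreated or pretreated 1 h with listed inhibitor, then 100 µM agent (0.1% DMSO final) for 24 h. Pooled cells fixed in 1% paraformaldehyde (30 min, 4 °C), 70% EtOH (30 min, −20 °C); strand breaks labelled with TdT/fluorescein-BrdUTP (1 h, 37 °C), PI/RNase counterstain; flow cytometry, % apoptotic cells; ≥3 experiments.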"}, "HeLa [3]": {"system": "HeLa", "test": "Induction of apoptosis in human HeLa cells assessed as increase p53 expression at 100 uM after 12 hrs by FACS", "procedure,_shortened": "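Cells at 60% confluence were exposed to 100 µM for 0–24 h. Floating and adherent cells were fixed in 1% paraformaldehyde (15 min, 4 °C) and permeabilized in 70% EtOH. They were stained with FITC-anti-p53 monoclonal antibody for 1 h at 37 °C, then with PI/RNase. Flow cytometry gave the percentage of p53-positive cells.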"}, "HeLa [4]": {"system": "HeLa", "test": "Induction of apoptosis in human HeLa cells assessed as increase caspase 3/7 activities at 100 uM after 3 hrs by FACS relative to control", "procedure,_shortened": "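After 3–24 h exposure at 100 µM, HeLa cells were trypsinized. 1 × 10^6 cells in DMEM were mixed 1:1 with Z-DEVD-R110 substrate reagent and incubated 1 h at 37 °C, then washed. Released R110 read per cell by flow cytometry (ex 488/em 520 nm) and expressed as fold over untreated cells. At least three runs.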"}, "HeLa [5]": {"system": "HeLa", "test": "Cell cycle arrest in human HeLa cells pretreated with 10 mM glutathione ethyl ester for 1 hr assessed as subG1 phase accumulation at 100 uM after 24 hrs by FACS", "procedure,_shortened": "(§2)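 HeLa cells pretreated for 1 h with the listed agent (10 mM GSH ethyl ester, 10 µM dexamethasone, 10 µM pifithrin, 100 µM Boc-Asp(OMe)-fmk or 5 µM cyclosporin A), then given 100 µM compound for 24 h. Cells fixed in PBS-MeOH, stained with PI/RNase and analysed by flow cytometry for DNA content. At least three experiments, one representative shown.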"}, "HeLa [6]": {"system": "HeLa", "test": "Induction of apoptosis in human HeLa cells assessed as increase in intracellular peroxide level at 100 uM after 24 hrs by FACS relative to untreated control", "procedure,_shortened": "(§3)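 HeLa cells at 80% confluence were refed and exposed to 100 µM for 1, 3 or 24 h. They were loaded with 10 µM DCFH-DA for 30 min in the dark, trypsinized and resuspended in PBS. DCF fluorescence was measured by flow cytometry and expressed as fold versus untreated cells. At least three experiments.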"}, "HeLa [7]": {"system": "HeLa", "test": "Cell cycle arrest in human HeLa cells assessed as G2/M phase accumulation at 50 uM after 24 hrs by FACS", "procedure,_shortened": "(§4)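 HeLa cells seeded 5 × 10^5 per dish 48 h ahead in DMEM with 10% FCS, then exposed to compound for 24 h (DMSO 0.1% final). Adherent and floating cells pooled, fixed in PBS-MeOH (1:2) at 4 °C for at least 18 h, and stained with PI (50 µg/mL) plus RNase A for 30 min at room temperature. Flow cytometry at 488 nm excitation, doublets gated out; phase percentages taken from DNA histograms.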"}, "HeLa [8]": {"system": "HeLa", "test": "Cell cycle arrest in human HeLa cells pretreated with 10 uM pifithrin-alpha for 1 hr assessed as S phase accumulation at 100 uM after 24 hrs by FACS", "procedure,_shortened": "as §2"}, "HeLa [9]": {"system": "HeLa", "test": "Induction of apoptosis in human HeLa cells assessed as increase in intracellular glutathione-depleted cell population at 25 uM after 24 hrs by FACS", "procedure,_shortened": "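HeLa cells at 80% confluence got fresh medium and were exposed for 24 h. Adherent and floating cells were pooled, adjusted to (1-2) × 10^6/mL and stained with 25 µM CMF-DA for 30 min at 37 °C. After washing, flow cytometry scored the percentage of GSH-negative cells. At least three experiments.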"}, "HeLa [10]": {"system": "HeLa", "test": "Induction of apoptosis in human HeLa cells assessed as increase p53 expression at 100 uM after 6 hrs by FACS", "procedure,_shortened": "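HeLa seeded at 5 × 10^5 cells/dish 48 h before, in DMEM with 10% FCS; medium renewed at 60% confluence, then 100 µM agent (0.1% DMSO final) for 0–24 h. Pooled floating and adherent cells fixed in 1% paraformaldehyde (15 min, 4 °C), permeabilized in 70% EtOH (30 min, 4 °C), then FITC-conjugated mouse anti-p53 mAb (1 h, 37 °C), PI/RNase counterstain; flow cytometry, % p53-positive cells; ≥3 experiments.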"}, "HeLa [11]": {"system": "HeLa", "test": "Induction of apoptosis in human HeLa cells assessed as number of cells with decreased mitochondrial membrane potential at 100 uM after 12 hrs by measuring rhodamine 123 fluorescence intensity", "parameters": "scale not given: the % may be the effect or the level left", "procedure,_shortened": "as §1"}, "HeLa [12]": {"system": "HeLa", "test": "Cell cycle arrest in human HeLa cells pretreated with 100 uM Boc-Asp(OMe)-fmk for 1 hr assessed as subG1 phase accumulation at 100 uM after 24 hrs by FACS", "procedure,_shortened": "as §2"}, "HeLa [13]": {"system": "HeLa", "test": "Cell cycle arrest in human HeLa cells pretreated with 10 uM pifithrin-alpha for 1 hr assessed as G2/M phase accumulation at 100 uM after 24 hrs by FACS", "procedure,_shortened": "as §2"}, "HeLa [14]": {"system": "HeLa", "test": "Induction of apoptosis in human HeLa cells assessed as increase in intracellular peroxide level at 100 uM after 1 hr by FACS relative to untreated control", "procedure,_shortened": "as §3"}, "HeLa [15]": {"system": "HeLa", "test": "Cell cycle arrest in human HeLa cells assessed as S phase accumulation at 100 uM after 24 hrs by FACS", "procedure,_shortened": "as §4"}, "HeLa [16]": {"system": "HeLa", "test": "Induction of apoptosis in human HeLa cells assessed as increase in intracellular peroxide level at 100 uM after 3 hrs by FACS relative to untreated control", "procedure,_shortened": "as §3"}, "HeLa [17]": {"system": "HeLa", "test": "Induction of apoptosis in human HeLa cells assessed as increase in intracellular hydrogen peroxide level at 100 uM after 24 hrs by FACS relative to untreated control", "procedure,_shortened": "as §3"}, "HeLa [18]": {"system": "HeLa", "test": "Cell cycle arrest in human HeLa cells assessed as subG1 phase accumulation at 100 uM after 24 hrs by FACS", "procedure,_shortened": "as §4"}, "HeLa [19]": {"system": "HeLa", "test": "Cell cycle arrest in human HeLa cells pretreated with 10 mM glutathione ethyl ester for 1 hr assessed as S phase accumulation at 100 uM after 24 hrs by FACS", "procedure,_shortened": "as §2"}, "HeLa [20]": {"system": "HeLa", "test": "Cell cycle arrest in human HeLa cells pretreated with 100 uM Boc-Asp(OMe)-fmk for 1 hr assessed as S phase accumulation at 100 uM after 24 hrs by FACS", "procedure,_shortened": "as §2"}, "HeLa [21]": {"system": "HeLa", "test": "Cell cycle arrest in human HeLa cells assessed as subG1 phase accumulation at 25 uM after 24 hrs by FACS", "procedure,_shortened": "as §4"}}}
{"smiles": "CCCCCCCCCCCCC/C=C(/C(=O)OC)[C@@H](O)C(C)=O", "note": "[SECOKOTOMOLIDE A]", "values": [{"measurement": "Activity", "setting": "HeLa [1]", "value": 1.4, "unit": "%"}, {"measurement": "Activity", "setting": "HeLa [2]", "value": 5.43, "unit": "%"}, {"measurement": "Activity", "setting": "HeLa [3]", "value": 2.3, "unit": "%"}, {"measurement": "fold change (FC)", "setting": "HeLa [4]", "value": 3.5}, {"measurement": "Activity", "setting": "HeLa [5]", "value": 11.3, "unit": "%"}, {"measurement": "fold change (FC)", "setting": "HeLa [6]", "value": 3.9}, {"measurement": "Activity", "setting": "HeLa [7]", "value": 29, "unit": "%"}, {"measurement": "Activity", "setting": "HeLa [8]", "value": 48.5, "unit": "%"}, {"measurement": "Activity", "setting": "HeLa [9]", "value": 49, "unit": "%"}, {"measurement": "Activity", "setting": "HeLa [10]", "value": 3.2, "unit": "%"}, {"measurement": "Activity", "setting": "HeLa [11]", "value": 75.1, "unit": "%"}, {"measurement": "Activity", "setting": "HeLa [12]", "value": 74.8, "unit": "%"}, {"measurement": "Activity", "setting": "HeLa [13]", "value": 0, "unit": "%"}, {"measurement": "fold change (FC)", "setting": "HeLa [14]", "value": 3.4}, {"measurement": "Activity", "setting": "HeLa [15]", "value": 28.7, "unit": "%"}, {"measurement": "fold change (FC)", "setting": "HeLa [16]", "value": 2.9}, {"measurement": "fold change (FC)", "setting": "HeLa [17]", "value": 3.9}, {"measurement": "Activity", "setting": "HeLa [18]", "value": 75, "unit": "%"}, {"measurement": "Activity", "setting": "HeLa [19]", "value": 8.4, "unit": "%"}, {"measurement": "Activity", "setting": "HeLa [20]", "value": 13.6, "unit": "%"}, {"measurement": "Activity", "setting": "HeLa [21]", "value": 47.7, "unit": "%"}]}
